# Test results as given in ChEMBL document CHEMBL4229333, “Effects of rigidity on the selectivity of protein kinase inhibitors” (Eur J Med Chem, 2018).
# Columns and labels:
# [1] = molecular target: Serine/threonine-protein kinase D1 (Homo sapiens) (UniProt Q15139); test: Inhibition of PRKD1 (unknown origin) at 1 uM by mobility shift microfluidics platform based assay relative to control
# [2] = molecular target: Protein kinase C beta type (Homo sapiens) (UniProt P05771); test: Inhibition of PKC-beta2 (unknown origin) at 1 uM by mobility shift microfluidics platform based assay relative to control
# [3] = molecular target: Dual specificity tyrosine-phosphorylation-regulated kinase 2 (Homo sapiens) (UniProt Q92630); test: Inhibition of DYRK2 (unknown origin) at 1 uM by mobility shift microfluidics platform based assay relative to control
# [4] = molecular target: Tyrosine-protein kinase Lyn (Homo sapiens) (UniProt P07948); test: Inhibition of LYNB (unknown origin) at 1 uM by mobility shift microfluidics platform based assay relative to control
# [5] = molecular target: Serine/threonine-protein kinase 25 (Homo sapiens) (UniProt O00506); test: Inhibition of STK25 (unknown origin) at 1 uM by mobility shift microfluidics platform based assay relative to control
# [6] = molecular target: Sphingosine kinase 1 (Homo sapiens) (UniProt Q9NYA1); test: Inhibition of SPHK1 (unknown origin) at 1 uM by mobility shift microfluidics platform based assay relative to control
# [7] = molecular target: Serine/threonine-protein kinase DCLK2 (Homo sapiens) (UniProt Q8N568); test: Inhibition of DCAMKL2 (unknown origin) at 1 uM by mobility shift microfluidics platform based assay relative to control
# [8] = molecular target: Ephrin type-B receptor 2 (Homo sapiens) (UniProt P29323); test: Inhibition of EPH-B2 (unknown origin) at 1 uM by mobility shift microfluidics platform based assay relative to control
# [9] = molecular target: Ribosomal protein S6 kinase alpha-2 (Homo sapiens) (UniProt Q15349); test: Inhibition of RSK3 (unknown origin) at 1 uM by mobility shift microfluidics platform based assay relative to control
# [10] = molecular target: Serine/threonine-protein kinase Chk1 (Homo sapiens) (UniProt O14757); test: Inhibition of CHEK1 (unknown origin) at 1 uM by mobility shift microfluidics platform based assay relative to control
# [11] = molecular target: Phosphorylase b kinase gamma catalytic chain, liver/testis isoform (Homo sapiens) (UniProt P15735); test: Inhibition of PHK-gamma2 (unknown origin) at 1 uM by mobility shift microfluidics platform based assay relative to control
# [12] = Apparent permeability from basolateral to apical side in human Caco2 cells in absence of P-gp inhibitor by LC-MS/MS analysis; format: ADME, cell-based; settings: Caco-2
# Method in brief: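 Caco-2 monolayer permeability, measured apical-to-basolateral and basolateral-to-apical. Compound concentrations were quantified by LC-MS/MS, and apparent permeability coefficients (Papp, cm/s) were calculated from them.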
# [13] = molecular target: Serine/threonine-protein kinase PLK4 (Homo sapiens) (UniProt O00444); test: Inhibition of PLK4 (unknown origin) at 1 uM by mobility shift microfluidics platform based assay relative to control
# [14] = molecular target: Glycogen synthase kinase-3 beta (Homo sapiens) (UniProt P49841); test: Inhibition of GSK-3-beta (unknown origin) at 1 uM by mobility shift microfluidics platform based assay relative to control
# [15] = molecular target: Fibroblast growth factor receptor 2 (Homo sapiens) (UniProt P21802); test: Inhibition of FGFR2 (unknown origin) at 1 uM by mobility shift microfluidics platform based assay relative to control
# [16] = molecular target: Serine/threonine-protein kinase TBK1 (Homo sapiens) (UniProt Q9UHD2); test: Inhibition of TBK1 (unknown origin) at 1 uM by mobility shift microfluidics platform based assay relative to control
# [17] = molecular target: RAC-alpha serine/threonine-protein kinase (Homo sapiens) (UniProt P31749); test: Inhibition of AKT1 (unknown origin) at 1 uM by mobility shift microfluidics platform based assay relative to control
# [18] = molecular target: Focal adhesion kinase 1 (Homo sapiens) (UniProt Q05397); test: Inhibition of FAK (unknown origin) at 1 uM by mobility shift microfluidics platform based assay relative to control
# [19] = molecular target: Non-receptor tyrosine-protein kinase TNK1 (Homo sapiens) (UniProt Q13470); test: Inhibition of TNK1 (unknown origin) at 1 uM by mobility shift microfluidics platform based assay relative to control
# [20] = molecular target: MAP kinase-interacting serine/threonine-protein kinase 1 (Homo sapiens) (UniProt Q9BUB5); test: Inhibition of MKNK1 (unknown origin) at 1 uM by mobility shift microfluidics platform based assay relative to control
# [21] = molecular target: Homeodomain-interacting protein kinase 2 (Homo sapiens) (UniProt Q9H2X6); test: Inhibition of HIPK2 (unknown origin) at 1 uM by mobility shift microfluidics platform based assay relative to control
# [22] = molecular target: Rho-associated protein kinase 2 (Homo sapiens) (UniProt O75116); test: Inhibition of ROCK2 (unknown origin) at 1 uM by mobility shift microfluidics platform based assay relative to control
# [23] = molecular target: Tyrosine-protein kinase Srms (Homo sapiens) (UniProt Q9H3Y6); test: Inhibition of SRMS (unknown origin) at 1 uM by mobility shift microfluidics platform based assay relative to control
# [24] = molecular target: MAP/microtubule affinity-regulating kinase 4 (Homo sapiens) (UniProt Q96L34); test: Inhibition of MARK4 (unknown origin) at 1 uM by mobility shift microfluidics platform based assay relative to control
# [25] = molecular target: Mitogen-activated protein kinase 11 (Homo sapiens) (UniProt Q15759); test: Inhibition of P38-beta (unknown origin) at 1 uM by mobility shift microfluidics platform based assay relative to control
# [26] = molecular target: Serine/threonine-protein kinase B-raf (Homo sapiens, UniProt P15056, V600E); test: Inhibition of BRAF V600E mutant (unknown origin) after 20 mins by immunoblotting assay
# [27] = molecular target: Tyrosine-protein kinase SYK (Homo sapiens) (UniProt P43405); test: Inhibition of SYK (unknown origin) at 1 uM by mobility shift microfluidics platform based assay relative to control
# [28] = molecular target: Serine/threonine-protein kinase pim-2 (Homo sapiens) (UniProt Q9P1W9); test: Inhibition of PIM2 (unknown origin) at 1 uM by mobility shift microfluidics platform based assay relative to control
# [29] = molecular target: 3-phosphoinositide-dependent protein kinase 1 (Homo sapiens) (UniProt O15530); test: Inhibition of PDK1 (unknown origin) at 1 uM by mobility shift microfluidics platform based assay relative to control
# [30] = molecular target: Death-associated protein kinase 1 (Homo sapiens) (UniProt P53355); test: Inhibition of DAPK1 (unknown origin) at 1 uM by mobility shift microfluidics platform based assay relative to control
# [31] = molecular target: Serine/threonine-protein kinase SIK1 (Homo sapiens) (UniProt P57059); test: Inhibition of SIK (unknown origin) at 1 uM by mobility shift microfluidics platform based assay relative to control
# [32] = molecular target: Serine/threonine-protein kinase 26 (Homo sapiens) (UniProt Q9P289); test: Inhibition of MST4 (unknown origin) at 1 uM by mobility shift microfluidics platform based assay relative to control
# [33] = molecular target: Serine/threonine-protein kinase haspin (Homo sapiens) (UniProt Q8TF76); test: Inhibition of HASPIN (unknown origin) at 1 uM by mobility shift microfluidics platform based assay relative to control
# Sequence of Non-receptor tyrosine-protein kinase TNK1 (Homo sapiens) (Q13470 whole entry): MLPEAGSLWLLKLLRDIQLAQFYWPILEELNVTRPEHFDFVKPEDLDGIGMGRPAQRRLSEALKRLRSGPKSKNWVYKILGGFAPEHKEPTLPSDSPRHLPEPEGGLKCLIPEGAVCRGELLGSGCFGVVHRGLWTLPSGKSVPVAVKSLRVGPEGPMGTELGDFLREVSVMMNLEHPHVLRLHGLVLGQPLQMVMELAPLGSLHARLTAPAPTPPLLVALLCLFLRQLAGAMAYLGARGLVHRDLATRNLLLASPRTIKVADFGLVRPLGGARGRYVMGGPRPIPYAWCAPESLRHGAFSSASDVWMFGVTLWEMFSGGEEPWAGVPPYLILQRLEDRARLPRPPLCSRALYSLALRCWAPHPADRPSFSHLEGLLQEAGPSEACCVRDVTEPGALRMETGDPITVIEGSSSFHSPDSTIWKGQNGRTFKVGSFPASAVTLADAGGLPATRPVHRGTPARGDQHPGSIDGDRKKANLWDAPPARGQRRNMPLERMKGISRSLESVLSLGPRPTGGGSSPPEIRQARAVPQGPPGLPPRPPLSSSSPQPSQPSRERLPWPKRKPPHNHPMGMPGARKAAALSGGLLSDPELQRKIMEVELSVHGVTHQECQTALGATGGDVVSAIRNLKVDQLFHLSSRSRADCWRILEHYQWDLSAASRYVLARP
# Sequence of 3-phosphoinositide-dependent protein kinase 1 (Homo sapiens) (O15530 whole entry): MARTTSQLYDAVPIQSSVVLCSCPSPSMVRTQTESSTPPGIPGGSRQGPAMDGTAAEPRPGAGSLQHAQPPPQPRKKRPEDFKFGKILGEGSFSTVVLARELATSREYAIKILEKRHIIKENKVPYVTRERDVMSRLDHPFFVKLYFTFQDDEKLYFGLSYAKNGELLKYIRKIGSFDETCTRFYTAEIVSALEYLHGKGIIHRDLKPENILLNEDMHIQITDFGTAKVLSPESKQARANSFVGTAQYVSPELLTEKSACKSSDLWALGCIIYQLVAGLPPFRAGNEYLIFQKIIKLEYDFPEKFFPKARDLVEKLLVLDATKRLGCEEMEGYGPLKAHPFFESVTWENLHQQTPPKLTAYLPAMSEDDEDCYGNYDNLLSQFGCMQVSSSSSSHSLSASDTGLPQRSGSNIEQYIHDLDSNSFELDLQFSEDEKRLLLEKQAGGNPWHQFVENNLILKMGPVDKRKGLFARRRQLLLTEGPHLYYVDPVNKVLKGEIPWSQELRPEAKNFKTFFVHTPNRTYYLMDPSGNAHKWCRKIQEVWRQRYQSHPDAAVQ
# Sequence of Serine/threonine-protein kinase 25 (Homo sapiens) (O00506 whole entry, looked up): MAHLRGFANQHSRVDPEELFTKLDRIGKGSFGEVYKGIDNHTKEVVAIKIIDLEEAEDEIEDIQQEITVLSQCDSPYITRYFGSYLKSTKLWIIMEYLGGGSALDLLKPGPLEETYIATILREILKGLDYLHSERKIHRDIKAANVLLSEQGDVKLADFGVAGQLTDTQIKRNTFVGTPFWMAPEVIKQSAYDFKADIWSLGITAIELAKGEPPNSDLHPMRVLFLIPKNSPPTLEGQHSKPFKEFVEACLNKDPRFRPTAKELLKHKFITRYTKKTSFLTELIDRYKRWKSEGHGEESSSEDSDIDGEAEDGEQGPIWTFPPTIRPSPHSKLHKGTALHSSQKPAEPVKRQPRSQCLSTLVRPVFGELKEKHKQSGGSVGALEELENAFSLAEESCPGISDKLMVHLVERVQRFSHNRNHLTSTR
# Sequence of Mitogen-activated protein kinase 11 (Homo sapiens) (Q15759 whole entry): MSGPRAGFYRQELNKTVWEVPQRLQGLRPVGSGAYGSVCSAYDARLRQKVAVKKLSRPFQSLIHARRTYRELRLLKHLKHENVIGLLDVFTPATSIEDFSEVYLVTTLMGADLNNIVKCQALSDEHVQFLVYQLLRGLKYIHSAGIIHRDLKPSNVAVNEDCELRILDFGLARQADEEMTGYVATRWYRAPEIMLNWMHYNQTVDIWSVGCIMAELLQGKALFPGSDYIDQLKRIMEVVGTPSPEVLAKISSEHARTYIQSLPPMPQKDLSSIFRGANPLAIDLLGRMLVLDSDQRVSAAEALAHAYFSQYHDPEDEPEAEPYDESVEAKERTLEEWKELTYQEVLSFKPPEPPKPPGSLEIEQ
# Sequence of Fibroblast growth factor receptor 2 (Homo sapiens) (P21802 22-821 limits assumed): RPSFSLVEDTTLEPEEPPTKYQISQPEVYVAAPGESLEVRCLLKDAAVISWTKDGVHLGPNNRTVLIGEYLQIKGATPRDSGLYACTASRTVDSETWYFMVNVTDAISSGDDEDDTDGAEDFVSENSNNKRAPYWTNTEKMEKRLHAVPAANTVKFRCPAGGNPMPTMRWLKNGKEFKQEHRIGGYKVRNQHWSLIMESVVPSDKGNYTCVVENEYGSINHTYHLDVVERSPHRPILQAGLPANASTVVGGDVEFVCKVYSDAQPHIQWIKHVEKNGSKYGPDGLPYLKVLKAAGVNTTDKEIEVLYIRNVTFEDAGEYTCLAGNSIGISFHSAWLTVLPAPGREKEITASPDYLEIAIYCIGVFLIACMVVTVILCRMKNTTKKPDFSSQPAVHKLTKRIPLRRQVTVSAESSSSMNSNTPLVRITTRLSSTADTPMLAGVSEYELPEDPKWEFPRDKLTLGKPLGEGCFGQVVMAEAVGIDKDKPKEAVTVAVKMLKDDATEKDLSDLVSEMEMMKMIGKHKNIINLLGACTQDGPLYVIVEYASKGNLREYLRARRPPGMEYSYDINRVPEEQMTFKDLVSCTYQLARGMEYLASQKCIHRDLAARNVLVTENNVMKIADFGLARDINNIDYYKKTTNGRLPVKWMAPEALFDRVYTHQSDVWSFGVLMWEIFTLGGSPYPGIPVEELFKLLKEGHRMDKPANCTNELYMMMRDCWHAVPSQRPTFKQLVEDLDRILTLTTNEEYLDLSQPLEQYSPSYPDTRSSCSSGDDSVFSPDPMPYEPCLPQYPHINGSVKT
# Sequence of Serine/threonine-protein kinase 26 (Homo sapiens) (Q9P289 2-416 limits assumed): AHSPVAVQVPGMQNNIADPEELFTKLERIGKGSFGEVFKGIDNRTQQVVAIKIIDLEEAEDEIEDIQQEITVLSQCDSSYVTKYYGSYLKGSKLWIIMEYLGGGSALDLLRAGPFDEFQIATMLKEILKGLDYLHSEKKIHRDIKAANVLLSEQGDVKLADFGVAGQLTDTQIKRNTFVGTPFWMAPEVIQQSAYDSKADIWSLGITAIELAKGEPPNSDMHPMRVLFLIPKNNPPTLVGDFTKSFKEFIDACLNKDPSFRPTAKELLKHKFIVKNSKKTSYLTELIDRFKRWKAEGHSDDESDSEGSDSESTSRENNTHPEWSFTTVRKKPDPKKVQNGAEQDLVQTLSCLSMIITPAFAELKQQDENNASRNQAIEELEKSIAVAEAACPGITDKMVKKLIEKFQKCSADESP
# Sequence of Ephrin type-B receptor 2 (Homo sapiens) (P29323 whole entry): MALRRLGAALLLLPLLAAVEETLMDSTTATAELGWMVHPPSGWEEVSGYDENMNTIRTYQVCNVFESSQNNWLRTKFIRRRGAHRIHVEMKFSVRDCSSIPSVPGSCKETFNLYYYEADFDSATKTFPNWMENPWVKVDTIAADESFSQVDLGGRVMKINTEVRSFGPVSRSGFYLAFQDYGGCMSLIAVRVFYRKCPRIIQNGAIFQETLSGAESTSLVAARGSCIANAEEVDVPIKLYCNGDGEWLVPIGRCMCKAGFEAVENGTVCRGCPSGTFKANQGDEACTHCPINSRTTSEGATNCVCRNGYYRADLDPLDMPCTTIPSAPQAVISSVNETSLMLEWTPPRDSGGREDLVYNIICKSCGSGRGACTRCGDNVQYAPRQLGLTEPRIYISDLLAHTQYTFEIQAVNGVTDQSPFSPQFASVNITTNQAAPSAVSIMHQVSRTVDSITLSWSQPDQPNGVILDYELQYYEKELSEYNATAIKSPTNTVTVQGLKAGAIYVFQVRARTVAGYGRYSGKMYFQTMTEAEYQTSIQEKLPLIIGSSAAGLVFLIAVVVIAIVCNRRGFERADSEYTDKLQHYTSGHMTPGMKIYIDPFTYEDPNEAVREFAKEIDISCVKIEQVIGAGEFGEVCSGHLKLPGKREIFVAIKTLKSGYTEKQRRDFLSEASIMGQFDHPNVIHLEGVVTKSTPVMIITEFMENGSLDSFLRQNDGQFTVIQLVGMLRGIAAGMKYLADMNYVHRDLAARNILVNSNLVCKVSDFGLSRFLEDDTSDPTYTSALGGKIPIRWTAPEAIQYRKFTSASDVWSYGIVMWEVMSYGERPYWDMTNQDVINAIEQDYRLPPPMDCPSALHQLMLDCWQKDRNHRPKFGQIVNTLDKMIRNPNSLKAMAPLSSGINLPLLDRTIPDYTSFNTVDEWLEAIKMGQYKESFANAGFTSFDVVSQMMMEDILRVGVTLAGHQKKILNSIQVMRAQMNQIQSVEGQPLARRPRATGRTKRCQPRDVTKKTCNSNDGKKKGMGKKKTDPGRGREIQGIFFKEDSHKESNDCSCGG
# Sequence of RAC-alpha serine/threonine-protein kinase (Homo sapiens) (P31749 whole entry): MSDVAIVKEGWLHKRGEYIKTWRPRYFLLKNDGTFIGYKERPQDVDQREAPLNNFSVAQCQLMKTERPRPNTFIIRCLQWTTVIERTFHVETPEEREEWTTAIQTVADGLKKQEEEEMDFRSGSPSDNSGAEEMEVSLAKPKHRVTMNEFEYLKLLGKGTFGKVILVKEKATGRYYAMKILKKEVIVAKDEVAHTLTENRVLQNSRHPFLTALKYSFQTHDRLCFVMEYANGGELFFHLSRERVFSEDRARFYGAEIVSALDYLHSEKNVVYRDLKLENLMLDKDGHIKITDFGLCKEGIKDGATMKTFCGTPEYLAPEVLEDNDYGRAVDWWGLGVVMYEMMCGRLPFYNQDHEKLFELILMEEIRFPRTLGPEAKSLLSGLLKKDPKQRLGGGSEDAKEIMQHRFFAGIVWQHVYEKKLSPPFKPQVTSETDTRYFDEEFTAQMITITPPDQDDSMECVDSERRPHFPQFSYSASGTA
inhibition [1],inhibition [2],inhibition [3],inhibition [4],inhibition [5],inhibition [6],inhibition [7],inhibition [8],inhibition [9],inhibition [10],inhibition [11],Papp B→A [12],inhibition [13],inhibition [14],inhibition [15],inhibition [16],inhibition [17],inhibition [18],inhibition [19],inhibition [20],Compound,also measured
4%,2%,11%,100%,-5%,2%,0%,99%,10%,-1%,-8%,10 nm/s,74%,19%,99%,6%,-1%,-8%,84%,0%,CC(C)n1nc(C#Cc2cccc(NC(=O)c3cccc(C(F)(F)F)c3)c2)c2c(N)ncnc21,inhibition [21]: 0%; inhibition [22]: 18%; inhibition [23]: 55%; inhibition [24]: -4%; inhibition [25]: 23%; IC50 [26]: 0.004 µM; inhibition [27]: -4%; inhibition [28]: -1%; inhibition [29]: 4%; inhibition [30]: -2%; inhibition [31]: 43%; inhibition [32]: 9%; inhibition [33]: 5%
3%,5%,-3%,94%,3%,4%,-1%,97%,2%,-1%,4%,26 nm/s,5%,3%,96%,1%,0%,3%,19%,2%,CC(C)n1nc(C#Cc2cccc3cc(-c4cccc(C(F)(F)F)c4)ncc23)c2c(N)ncnc21,inhibition [21]: -1%; inhibition [22]: 4%; inhibition [23]: 20%; inhibition [24]: -1%; inhibition [25]: 3%; IC50 [26]: 0.065 µM; inhibition [27]: 6%; inhibition [28]: 0%; inhibition [29]: 5%; inhibition [30]: -2%; inhibition [31]: 7%; inhibition [32]: -1%; inhibition [33]: 1%
